According to ChEMBL document CHEMBL4689842, “EUbOPEN Chemogenomics Library wave 1” (2021):

Tested on: U2OS
Experiment: Multiplex assay against U2OS
Assay type: toxicity, cell-based
Details: human
Summary of the method: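 Per cents of healthy-nucleus cells form the tubulin, mitochondrial-mass and membrane-permeability phenotype values. Live cells were stained at seeding with Hoechst33342, BioTracker Green Microtubule Cytoskeleton Dye, MitoTracker Red and Annexin V Alexa Fluor 680. After compound addition they were imaged on a CQ1 microscope at 37°C and 5% CO2, and CellPathfinder machine-learning gating split them into Hoechst high-intensity objects or normal cells, normal cells into healthy, pyknosed or fragmented nuclei, and pyknosed cells into mitotic or apoptotic.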

[1] = 12 h, 1 µM, compound concentration 1 uM, replicate 1
[2] = 12 h, 1 µM, compound concentration 1 uM, replicate 2
[3] = 12 h, 10 µM, compound concentration 10 uM, replicate 1
[4] = 12 h, 10 µM, compound concentration 10 uM, replicate 2
[5] = 24 h, 1 µM, compound concentration 1 uM, replicate 1
[6] = 24 h, 1 µM, compound concentration 1 uM, replicate 2
[7] = 24 h, 10 µM, compound concentration 10 uM, replicate 1
[8] = 24 h, 10 µM, compound concentration 10 uM, replicate 2
[9] = 48 h, 1 µM, compound concentration 1 uM, replicate 1
[10] = 48 h, 1 µM, compound concentration 1 uM, replicate 2
[11] = 48 h, 10 µM, compound concentration 10 uM, replicate 1
[12] = 48 h, 10 µM, compound concentration 10 uM, replicate 2

With `CCCc1cc(C)[nH]c(=O)c1CNC(=O)c1cc(-c2ccc(N3CCN(C(C)C)CC3)nc2)cc2c1cnn2C(C)C` the “Population Apoptotic (%)” value [1] was 64%, the “Population Fragmented Nuclei (%)” value [1] was 21% and the “Population Healthy Nuclei (%)” value [1] was 53%. For the same compound, the “Population Hoechst High Intensity Objects (%)” value [1] was 15%, the “Population Membrane Permeable-Phenotype (%)” value [1] was 13% and the “Population Mitochondria Different-Phenotype (%)” value [1] was 81%. The “Population Mitotic Cells (%)” value [1] was 35%, the “Population Normal (%)” value [1] was 84% and the “Population Pyknosed Nuclei (%)” value [1] was 24%. For the same compound, the “Population Tubulin-Different-Phenotype (%)” value [1] was 81%, the “Total Cell Count” value [1] was 124 and the “Population Apoptotic (%)” value [2] was 20%. For the same compound, the “Population Fragmented Nuclei (%)” value [2] was 19%, the “Population Healthy Nuclei (%)” value [2] was 70% and the “Population Hoechst High Intensity Objects (%)” value [2] was 10%. The “Population Membrane Permeable-Phenotype (%)” value [2] was 8%, the “Population Mitochondria Different-Phenotype (%)” value [2] was 91% and the “Population Mitotic Cells (%)” value [2] was 80%. For the same compound, the “Population Normal (%)” value [2] was 89%, the “Population Pyknosed Nuclei (%)” value [2] was 9% and the “Population Tubulin-Different-Phenotype (%)” value [2] was 94%. The “Total Cell Count” value [2] was 56, the “Population Apoptotic (%)” value [3] was 70% and the “Population Fragmented Nuclei (%)” value [3] was 24%. The “Population Healthy Nuclei (%)” value [3] was 49%, the “Population Hoechst High Intensity Objects (%)” value [3] was 8% and the “Population Membrane Permeable-Phenotype (%)” value [3] was 64%. The “Population Mitotic Cells (%)” value [3] was 29%, the “Population Normal (%)” value [3] was 91% and the “Population Pyknosed Nuclei (%)” value [3] was 26%. For the same compound, the “Population Tubulin-Different-Phenotype (%)” value [3] was 98%, the “Total Cell Count” value [3] was 82 and the “Population Apoptotic (%)” value [4] was 85%. For the same compound, the “Population Fragmented Nuclei (%)” value [4] was 13%, the “Population Healthy Nuclei (%)” value [4] was 47% and the “Population Hoechst High Intensity Objects (%)” value [4] was 5%. For the same compound, the “Population Membrane Permeable-Phenotype (%)” value [4] was 79%, the “Population Mitochondria Different-Phenotype (%)” value [4] was 100% and the “Population Mitotic Cells (%)” value [4] was 14%. For the same compound, the “Population Normal (%)” value [4] was 94%, the “Population Pyknosed Nuclei (%)” value [4] was 38% and the “Population Tubulin-Different-Phenotype (%)” value [4] was 100%. For the same compound, the “Total Cell Count” value [4] was 57, the “Population Apoptotic (%)” value [5] was 71% and the “Population Fragmented Nuclei (%)” value [5] was 18%. The “Population Healthy Nuclei (%)” value [5] was 60%, the “Population Hoechst High Intensity Objects (%)” value [5] was 13% and the “Population Membrane Permeable-Phenotype (%)” value [5] was 20%. The “Population Mitochondria Different-Phenotype (%)” value [5] was 89%, the “Population Mitotic Cells (%)” value [5] was 28% and the “Population Normal (%)” value [5] was 86%. For the same compound, the “Population Pyknosed Nuclei (%)” value [5] was 21%, the “Population Tubulin-Different-Phenotype (%)” value [5] was 79% and the “Total Cell Count” value [5] was 132. For the same compound, the “Population Apoptotic (%)” value [6] was 33%, the “Population Fragmented Nuclei (%)” value [6] was 20% and the “Population Healthy Nuclei (%)” value [6] was 51%. For the same compound, the “Population Hoechst High Intensity Objects (%)” value [6] was 10%, the “Population Membrane Permeable-Phenotype (%)” value [6] was 10% and the “Population Mitochondria Different-Phenotype (%)” value [6] was 78%. The “Population Mitotic Cells (%)” value [6] was 66%, the “Population Normal (%)” value [6] was 90% and the “Population Pyknosed Nuclei (%)” value [6] was 27%. For the same compound, the “Population Tubulin-Different-Phenotype (%)” value [6] was 82%, the “Total Cell Count” value [6] was 53 and the “Population Apoptotic (%)” value [7] was 88%. The “Population Fragmented Nuclei (%)” value [7] was 23%, the “Population Healthy Nuclei (%)” value [7] was 36% and the “Population Membrane Permeable-Phenotype (%)” value [7] was 80%. The “Population Mitotic Cells (%)” value [7] was 11%, the “Population Pyknosed Nuclei (%)” value [7] was 39% and the “Total Cell Count” value [7] was 75. The “Population Apoptotic (%)” value [8] was 91%, the “Population Fragmented Nuclei (%)” value [8] was 8% and the “Population Healthy Nuclei (%)” value [8] was 48%. The “Population Hoechst High Intensity Objects (%)” value [8] was 9%, the “Population Membrane Permeable-Phenotype (%)” value [8] was 85% and the “Population Mitochondria Different-Phenotype (%)” value [8] was 100%. For the same compound, the “Population Mitotic Cells (%)” value [8] was 8%, the “Population Normal (%)” value [8] was 90% and the “Population Pyknosed Nuclei (%)” value [8] was 42%. The “Population Tubulin-Different-Phenotype (%)” value [8] was 100%, the “Total Cell Count” value [8] was 60 and the “Population Apoptotic (%)” value [9] was 70%. For the same compound, the “Population Fragmented Nuclei (%)” value [9] was 23%, the “Population Healthy Nuclei (%)” value [9] was 56% and the “Population Hoechst High Intensity Objects (%)” value [9] was 10%. The “Population Membrane Permeable-Phenotype (%)” value [9] was 18%, the “Population Mitochondria Different-Phenotype (%)” value [9] was 83% and the “Population Mitotic Cells (%)” value [9] was 29%. The “Population Normal (%)” value [9] was 89%, the “Population Pyknosed Nuclei (%)” value [9] was 20% and the “Population Tubulin-Different-Phenotype (%)” value [9] was 77%. The “Total Cell Count” value [9] was 142, the “Population Apoptotic (%)” value [10] was 46% and the “Population Fragmented Nuclei (%)” value [10] was 22%. The “Population Healthy Nuclei (%)” value [10] was 59%, the “Population Hoechst High Intensity Objects (%)” value [10] was 12% and the “Population Membrane Permeable-Phenotype (%)” value [10] was 27%. The “Population Mitochondria Different-Phenotype (%)” value [10] was 72%, the “Population Mitotic Cells (%)” value [10] was 53% and the “Population Normal (%)” value [10] was 87%. The “Population Pyknosed Nuclei (%)” value [10] was 18%, the “Population Tubulin-Different-Phenotype (%)” value [10] was 74% and the “Total Cell Count” value [10] was 65. The “Population Apoptotic (%)” value [11] was 95%, the “Population Fragmented Nuclei (%)” value [11] was 26% and the “Population Healthy Nuclei (%)” value [11] was 15%. For the same compound, the “Population Hoechst High Intensity Objects (%)” value [11] was 14%, the “Population Membrane Permeable-Phenotype (%)” value [11] was 89% and the “Population Mitochondria Different-Phenotype (%)” value [11] was 100%. For the same compound, the “Population Mitotic Cells (%)” value [11] was 4%, the “Population Normal (%)” value [11] was 85% and the “Population Pyknosed Nuclei (%)” value [11] was 57%. For the same compound, the “Population Tubulin-Different-Phenotype (%)” value [11] was 100%, the “Total Cell Count” value [11] was 95 and the “Population Apoptotic (%)” value [12] was 100%. The “Population Fragmented Nuclei (%)” value [12] was 13%, the “Population Healthy Nuclei (%)” value [12] was 37% and the “Population Hoechst High Intensity Objects (%)” value [12] was 16%. For the same compound, the “Population Membrane Permeable-Phenotype (%)” value [12] was 96%, the “Population Mitotic Cells (%)” value [12] was 0% and the “Population Normal (%)” value [12] was 83%. The “Population Pyknosed Nuclei (%)” value [12] was 49% and the “Total Cell Count” value [12] was 82.
